# Results from different studies.
# Target: Casein kinase I isoform alpha (CSNK1A1, Homo sapiens, UniProt P48729)
Structure (SMILES),read-out,technique,tested at,remaining binding [%]
Cn1nc(C(F)(F)F)cc1-c1cnc(N2CCc3cc(S(=O)(=O)Nc4c(F)cc(Cl)cc4F)cc(N4CCCC4=O)c32)nc1,cell-free assay,competition with immobilised ligand,1 µM,86
Nc1ncc2c(n1)-c1c([nH]c3ccc(C#CC4CC4)cc13)CCCC2,binding,competition with immobilised ligand,1 µM,93
CNCc1ccccc1-c1csc([C@H](C)Nc2nc(C)nc3cc(OC)c(OC)cc23)c1,cell-free assay,competition with immobilised ligand,1 µM,74
CC1CCCN1c1nccc(-c2cnn3ncccc23)n1 (stereo not shown),binding,,1 µM,100
Cc1cnc(Nc2ccc(C(=O)N3CCC(N4CCCC4)CC3)cc2)nc1-c1cc2ccccc2s1,binding,competition with immobilised ligand,1 µM,60
CS(=O)(=O)NCC[C@H](NC(=O)c1cncc2c1cnn2-c1ccc(F)cc1)c1ccnc(S(C)(=O)=O)c1,cell-free assay,competition with immobilised ligand,1 µM,100
O=C(NCCCN1CCOCC1)c1ccc(Nc2nccc(-c3cc4ccccc4s3)n2)cc1,binding,competition with immobilised ligand,1 µM,74
C[C@@H](c1ccc(-n2cnc3c(N)ncnc32)cc1)N1CCc2nn(C)c(Cc3ccccc3)c2C1=O,binding,competition with immobilised ligand,0.1 µM,87
CS(=O)(=O)c1cc(C2(NC(=O)c3cncc4c3cnn4-c3ccc(F)cc3)CC2)ccn1,cell-free assay,competition with immobilised ligand,1 µM,96
C[C@@H]1CCN(c2nccc(-c3cnn4ncccc34)n2)C1,binding,,1 µM,61
CCN1CCN(Cc2ccc(C(=O)Nc3ccc(C)c(Oc4ccc5c(c4)CC(=O)N5)c3)cc2C(F)(F)F)CC1,binding,competition with immobilised ligand,1 µM,100
Cc1cnn2ncc(-c3ccnc(N(C)C)n3)c2c1,binding,,1 µM,43
CNC(=O)[C@@H]1CC[C@@H](n2c(-c3ccc4cnccc4c3)nc3ccc(C(=O)NCc4cccc(C(N)=O)c4)cc32)C1,binding,competition with immobilised ligand,1 µM,99
O=C(c1ccc(Nc2ncc(Cl)c(-c3ccc(Cl)s3)n2)cc1)N1CCC(N2CCCC2)CC1,binding,competition with immobilised ligand,1 µM,97
O=C(Nc1c[nH]nc1C(=O)NC1CCNCC1)c1cc(F)cc(F)c1,binding,competition with immobilised ligand,1 µM,75
CNC(=O)Nc1ccc2c(c1)CC[C@@]21OC(=O)N(CC(=O)N(Cc2ccc(F)cc2)[C@@H](C)C(F)(F)F)C1=O,cell-free assay,competition with immobilised ligand,1 µM,93
N[C@@H]1CCN(c2nccc(-c3cnn4ncccc34)n2)C1,binding,,1 µM,12
C=CC(=O)N1CCC(C(=O)NCC(=O)N2CCN(c3nc(-c4cnc(N)nc4C(F)F)nc(N4CCOCC4)n3)CC2)CC1,binding,competition with immobilised ligand,1 µM,89
c1cnn2ncc(-c3ccnc(N4CCC45COC5)n3)c2c1,binding,,1 µM,14
CCCCN(CCCC)C(=O)CN1C[C@H](c2cc(OC)c3c(c2)OCO3)[C@@H](C(=O)O)[C@@H]1CC(C)(C)CCC,cell-free assay,competition with immobilised ligand,1 µM,98.1
COc1ncc2cc3ccccc3nc2c1C#N,cell-free assay,competition with immobilised ligand,5 µM,97
CN(C)c1nccc(-c2cnc3ncccn23)n1,binding,,1 µM,36
